Experimental data from ChEMBL document CHEMBL4715736, “Identification of anticancer agents based on the thieno[2,3-b]pyridine and 1H-pyrazole molecular scaffolds” (2016).

What was measured:
Format in all cases: functional
Conditions in all cases: read-out: Activity
[1] = tested on: K562; experiment: Growth inhibition of human K562 cells assessed as cell growth at 10 uM incubated for 48 hrs by sulforhodamine B assay relative to control
Procedure, shortened: (§1)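 Submitted to the NCI Developmental Therapeutics Program for the NCI60 human tumour cell line panel. First screen at a single 10 µM concentration. Read-out is growth relative to untreated control cells set at 100%.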

[2] = tested on: MOLT-4; experiment: Growth inhibition of human MOLT-4 cells assessed as cell growth at 10 uM incubated for 48 hrs by sulforhodamine B assay relative to control; procedure, shortened: as §1
[3] = tested on: HL-60(TB); experiment: Growth inhibition of human HL-60(TB) cells assessed as cell growth at 10 uM incubated for 48 hrs by sulforhodamine B assay relative to control
Procedure, shortened: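 Screened by the NCI Developmental Therapeutics Program on its panel of 60 human tumour cell lines. Compounds were first tested at a single 10 µM dose, and compounds active there went to dose-response curves. Growth is expressed relative to untreated control (100%). GI50 (50% of maximal proliferation inhibition) and TGI (total growth inhibition) were derived from the dose-response data.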

[4] = tested on: SNB-75; experiment: Growth inhibition of human SNB-75 cells assessed as cell growth at 10 uM incubated for 48 hrs by sulforhodamine B assay relative to control
Procedure, shortened: (§2)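 Run by the NCI Developmental Therapeutics Program as part of its 60-line human tumour panel. Each compound tested at a single 10 µM dose. Growth expressed as % relative to untreated control cells (100%).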

[5] = tested on: HCT-15; experiment: Growth inhibition of human HCT-15 cells assessed as cell growth at 10 uM incubated for 48 hrs by sulforhodamine B assay relative to control; procedure, shortened: as §1
[6] = tested on: 786-0; experiment: Growth inhibition of human 786-0 cells assessed as cell growth at 10 uM incubated for 48 hrs by sulforhodamine B assay relative to control
Procedure, shortened: (§3)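 NCI Developmental Therapeutics Program NCI60 panel. Compounds that were active in the 10 µM one-dose screen went on to dose–response testing. Growth at each concentration is expressed relative to untreated control (100%). GI50 (concentration giving 50% of maximal inhibition of proliferation) and TGI (concentration giving total growth inhibition) were derived from the curves.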

[7] = tested on: SR; experiment: Growth inhibition of human SR cells assessed as cell growth at 10 uM incubated for 48 hrs by sulforhodamine B assay relative to control; procedure, shortened: as §2
[8] = tested on: MDA-MB-231; experiment: Growth inhibition of human MDA-MB-231 cells assessed as cell growth at 10 uM incubated for 48 hrs by sulforhodamine B assay relative to control; procedure, shortened: as §1
[9] = tested on: MDA-MB-435; experiment: Growth inhibition of human MDA-MB-435 cells assessed as cell growth at 10 uM incubated for 48 hrs by sulforhodamine B assay relative to control; procedure, shortened: as §1
[10] = tested on: SW-620; experiment: Growth inhibition of human SW-620 cells assessed as cell growth at 10 uM incubated for 48 hrs by sulforhodamine B assay relative to control; procedure, shortened: as §2
[11] = tested on: A498; experiment: Growth inhibition of human A498 cells assessed as cell growth at 10 uM incubated for 48 hrs by sulforhodamine B assay relative to control; procedure, shortened: as §3
[12] = tested on: SF-268; experiment: Growth inhibition of human SF-268 cells assessed as cell growth at 10 uM incubated for 48 hrs by sulforhodamine B assay relative to control; procedure, shortened: as §2
[13] = tested on: UO-31; experiment: Growth inhibition of human UO-31 cells assessed as cell growth at 10 uM incubated for 48 hrs by sulforhodamine B assay relative to control; procedure, shortened: as §2
[14] = tested on: NCI/ADR-RES; experiment: Growth inhibition of human NCI/ADR-RES cells assessed as cell growth at 10 uM incubated for 48 hrs by sulforhodamine B assay relative to control; procedure, shortened: as §1
[15] = tested on: Hs-578T; experiment: Growth inhibition of human Hs-578T cells assessed as cell growth at 10 uM incubated for 48 hrs by sulforhodamine B assay relative to control; procedure, shortened: as §1
[16] = tested on: CAKI-1; experiment: Growth inhibition of human CAKI-1 cells assessed as cell growth at 10 uM incubated for 48 hrs by sulforhodamine B assay relative to control; procedure, shortened: as §3
[17] = tested on: NCI-H226; experiment: Growth inhibition of human NCI-H226 cells assessed as cell growth at 10 uM incubated for 48 hrs by sulforhodamine B assay relative to control; procedure, shortened: as §1
[18] = tested on: PC-3; experiment: Growth inhibition of human PC-3 cells assessed as cell growth at 10 uM incubated for 48 hrs by sulforhodamine B assay relative to control; procedure, shortened: as §2
[19] = tested on: TK-10; experiment: Growth inhibition of human TK-10 cells assessed as cell growth at 10 uM incubated for 48 hrs by sulforhodamine B assay relative to control; procedure, shortened: as §2
[20] = tested on: NCI-H522; experiment: Growth inhibition of human NCI-H522 cells assessed as cell growth at 10 uM incubated for 48 hrs by sulforhodamine B assay relative to control; procedure, shortened: as §1
[21] = tested on: SK-MEL-2; experiment: Growth inhibition of human SK-MEL-2 cells assessed as cell growth at 10 uM incubated for 48 hrs by sulforhodamine B assay relative to control; procedure, shortened: as §2

| Compound | growth at 10 µM [1] [%] | growth at 10 µM [2] [%] | growth at 10 µM [3] [%] | growth at 10 µM [4] [%] | growth at 10 µM [5] [%] | growth at 10 µM [6] [%] | growth at 10 µM [7] [%] | growth at 10 µM [8] [%] | growth at 10 µM [9] [%] | growth at 10 µM [10] [%] | growth at 10 µM [11] [%] | growth at 10 µM [12] [%] | growth at 10 µM [13] [%] | growth at 10 µM [14] [%] | growth at 10 µM [15] [%] | growth at 10 µM [16] [%] | growth at 10 µM [17] [%] | growth at 10 µM [18] [%] | growth at 10 µM [19] [%] | growth at 10 µM [20] [%] | other results |
| --- | --- | --- | --- | --- | --- | --- | --- | --- | --- | --- | --- | --- | --- | --- | --- | --- | --- | --- | --- | --- | --- |
| CC1(C)CCc2cc(-c3ccn(S(=O)(=O)c4ccc(C(F)(F)F)cc4)n3)ccc2O1 | 76.8 | 78.7 | 117 | 93.5 | 87.4 | 82.5 | 69.8 | 112 | 96.6 | 90.2 | 74.2 | 104 | 80.2 | 92.4 | 101 | 76.7 | 75.6 | 76.6 | – | – | – |
| Cc1cc(C)cc(S(=O)(=O)n2ccc(-c3ccc4c(c3)CCC(C)(C)O4)n2)c1 | 85.8 | 91.4 | 99.8 | 87.2 | 82.3 | 82.8 | 76.5 | 93.5 | 93.8 | 88.3 | 63 | 88.3 | 75 | 79 | 92.7 | 72.5 | 66.8 | 82.4 | – | – | – |
| CC1(C)CCc2cc(-c3ccn(S(=O)(=O)c4ccccc4)n3)ccc2O1 | 10 | 61.5 | 89.4 | 78.9 | 64.9 | 74.5 | 56.7 | 104 | 79 | 71 | 65.4 | 85.4 | 63.6 | 76 | 90.1 | 62.9 | 69.7 | 61.8 | – | – | – |
| COc1ccc(-c2ccn(S(=O)(=O)c3ccc(OC)cc3)n2)cc1 | 57 | 73.2 | 99.4 | 88.9 | 83 | 80.2 | 57.8 | 96.2 | 88.4 | 82.1 | 50.2 | 95.6 | 72 | 88.4 | 93.6 | 66.2 | 70.9 | 65.8 | – | – | – |
| COc1ccc(S(=O)(=O)n2ccc(-c3ccc4c(c3)CCC(C)(C)O4)n2)cc1OC | 53 | 63.8 | 94.7 | 84.6 | 71.9 | 79.4 | 60.2 | 82.5 | 79.6 | 79.9 | 52.8 | 85.3 | 68.5 | 56.5 | 91.5 | 58.3 | 59 | 69.5 | 72.1 | 65.8 | growth at 10 µM [21]: 56.1% |
| CC1(C)CCc2cc(-c3ccn(S(=O)(=O)c4ccc(Cl)cc4Cl)n3)ccc2O1 | 75.7 | 84.8 | 102 | 97.4 | 91 | 79 | 77.9 | 93.3 | 95.7 | 91.9 | 68.9 | 99.5 | 73.3 | 96.1 | 98.8 | 83.8 | 87 | 62.3 | 68.7 | 60.4 | growth at 10 µM [21]: 79.7% |
